Experimental data from ChEMBL document CHEMBL1781951, “Theonellasterols and conicasterols from Theonella swinhoei. Novel marine natural ligands for human nuclear receptors” (J Med Chem, 2011).
Calls of active or inactive are those of the source. No cut-off for these calls is given here.

Legend:
[1] = molecular target: T1, Bile acid receptor (Homo sapiens) (UniProt Q96RI1); assay: Antagonist activity at human FXR expressed in HepG2 cells assessed as inhibition of CDCA-induced transactivation at 50 uM after 18 hrs by luciferase reporter gene assay
T1 sequence (whole entry): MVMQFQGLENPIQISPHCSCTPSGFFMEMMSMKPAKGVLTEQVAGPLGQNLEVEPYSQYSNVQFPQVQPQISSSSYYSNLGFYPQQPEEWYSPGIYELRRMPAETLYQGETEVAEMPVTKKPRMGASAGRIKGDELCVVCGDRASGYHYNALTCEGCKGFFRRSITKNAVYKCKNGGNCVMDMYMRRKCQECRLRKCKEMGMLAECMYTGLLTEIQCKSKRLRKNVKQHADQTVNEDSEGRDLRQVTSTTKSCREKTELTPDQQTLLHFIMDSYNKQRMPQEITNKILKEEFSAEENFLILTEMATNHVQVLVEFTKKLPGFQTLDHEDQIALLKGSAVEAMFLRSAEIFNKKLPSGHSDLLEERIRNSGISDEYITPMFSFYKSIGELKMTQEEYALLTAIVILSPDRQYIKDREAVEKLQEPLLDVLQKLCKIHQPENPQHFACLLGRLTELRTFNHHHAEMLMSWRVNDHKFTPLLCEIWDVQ

[2] = molecular target: T1, Bile acid receptor (Homo sapiens); assay: Partial agonist activity at human FXR expressed in human HepG2 cells assessed as induction of transactivation at 10 uM after 18 hrs by luciferase reporter gene assay; format: functional, cell-based
Procedure, shortened: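 HepG2 cells (5 × 10^5 cells/well) were transiently transfected using Fugene HD with pSG5-FXR, pSG5-RXR, pCMV-β-gal and a p(hsp27)-TK-LUC reporter carrying the hsp27 IR1 FXR response element. At 48 h post-transfection, cells were stimulated 18 h with test agent at 10 μM; 10 μM CDCA served as reference. Luciferase was normalized to β-gal; P < 0.05 vs untreated, n = 4.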

[3] = molecular target: T1, Bile acid receptor (Homo sapiens); assay: Agonist activity at human FXR expressed in human HepG2 cells assessed as induction of OSTalpha mRNA expression at 50 uM by quantitative RT-PCR analysis; format: functional, cell-based
Procedure, shortened: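 HepG2 cells were primed with 10 μM CDCA alone or with 50 μM test agent. cDNA (50 ng template) was amplified by SYBR Green qPCR with 0.2 μM of each primer over 40 cycles (95/55/72 °C) in triplicate. Expression was normalized to GAPDH and reported as 2^ΔΔCT relative to untreated cells.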

Structure (SMILES)	inhibition [1]	Activity [2]	Activity [3]
C=C1[C@@H](O)CC[C@@]2(C)[C@H]1CCC1=C3[C@H](O)C[C@H]([C@H](C)CC[C@@H](C)C(C)C)[C@@]3(C)CC[C@@]12O	Active	inactive	
C=C1[C@@H](O)CC[C@]2(C)C3=C(CC[C@@H]12)[C@@H]1C(=O)C[C@H]([C@H](C)CC[C@H](CC)C(C)C)[C@@]1(C)CC3	Active	inactive	
C=C1[C@@H](O)CC[C@]2(C)C3=C(CC[C@@H]12)[C@]1(O)[C@@H](O)C[C@H]([C@H](C)CC[C@H](CC)C(C)C)[C@@]1(C)C[C@@H]3O	Active	Active	Active
C=C1[C@@H](O)CC[C@@]2(C)[C@H]1CCC1=C3[C@H](O)C[C@H]([C@H](C)CC[C@H](CC)C(C)C)[C@@]3(C)CC[C@@]12OC	inactive	inactive	
C=C1[C@@H](O)CC[C@]2(C)C3=CC[C@@]4(C)C(=CC[C@@H]4[C@H](C)CC[C@H](CC)C(C)C)C3=CC[C@@H]12	Active	inactive	
C=C1[C@@H](O)CC[C@@]2(C)[C@H]1CCC1=C3[C@H](O)C[C@H]([C@H](C)CC[C@H](CC)C(C)C)[C@@]3(C)CC[C@@]12O	Active	inactive	
C=C1[C@@H](O)CC[C@]2(C)C3=CC[C@@]4(C)C(=CC[C@@H]4[C@H](C)CC[C@@H](C)C(C)C)C3=CC[C@@H]12	Active	inactive	
C=C1[C@@H](O)CC[C@]2(C)C3=C(CC[C@@H]12)[C@]1(O)[C@@H](O)C[C@H]([C@H](C)CC[C@H](CC)C(C)C)[C@@]1(C)C[C@H]3O	inactive	inactive	
C=C1[C@@H](O)CC[C@@]2(C)[C@H]1C[C@@H](O)C1=C3[C@H](O)C[C@H]([C@H](C)CC[C@H](CC)C(C)C)[C@@]3(C)CC[C@@H]12	Active	inactive	
